Measurements published in ChEMBL document CHEMBL4339222, “Covalent Inhibitors of Plasmodium falciparum Glyceraldehyde 3-Phosphate Dehydrogenase with Antimalarial Activity in Vitro” (ACS Med Chem Lett, 2019).
Activity calls are given as the source filed them. No cut-off for these calls is given here.

How the values were obtained:
Plasmodium falciparum [1] = experiment: Inhibition of recombinant His-tagged Plasmodium falciparum GAPDH expressed in Escherichia coli assessed as reduction in NADH formation by measuring Kinact/Ki ratio in presence of NAD+, DL-glyceraldehyde 3-phosphate and GAPDH by spectrophotometry based Ferdinand assay
[2] = Selectivity index, ratio of IC50 for human HMEC1 cells to IC50 for antimalarial activity against CQ-susceptible Plasmodium falciparum D10 infected in human type A-positive red blood cells; type: toxicity; details: read-out: Ratio IC50
Summary of the method: (§1)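 SI taken as HMEC-1 IC50 divided by antiplasmodial IC50. […] Each value is the mean of three experiments done in duplicate, with SD.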

HMEC-1 = experiment: Cytotoxicity in human HMEC1 cells assessed as reduction in cell viability incubated for 72 hrs by MTT assay; type: cell-based; details: HMEC-1, 72 h
Summary of the method: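 Human endothelial HMEC-1 cells exposed to compound for 72 h, then viability read by MTT (tetrazolium reduction) assay. Values are the mean ± SD of three separate experiments, each run in duplicate.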

Plasmodium falciparum [3] = experiment: Antimalarial activity against CQ-resistant Plasmodium falciparum W2 infected in human type A-positive red blood cells assessed as inhibition of parasite growth incubated for 72 hrs by spectrophotometry based parasite lactate dehydrogenase assay; type: functional, organism-based
Summary of the method: (§2)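 pLDH assay on P. falciparum D10 and W2 blood-stage cultures exposed to compound for 72 h; chloroquine run as control. IC50 values are the mean of three separate experiments, each done in duplicate, with SD.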

Plasmodium falciparum [4] = experiment: Antimalarial activity against CQ-susceptible Plasmodium falciparum D10 infected in human type A-positive red blood cells assessed as inhibition of parasite growth incubated for 72 hrs by spectrophotometry based parasite lactate dehydrogenase assay; type: functional, organism-based; summary of the method: as §2
[5] = Selectivity index, ratio of IC50 for human HMEC1 cells to IC50 for antimalarial activity against CQ-resistant Plasmodium falciparum W2 infected in human type A-positive red blood cells; type: toxicity; details: read-out: Ratio IC50; summary of the method: as §1
[6] = Plasmodium falciparum, W2, 72 h, read-out: IC50
[7] = Plasmodium falciparum, D10, 72 h, read-out: IC50

SMILES | Ratio (Plasmodium falciparum [1]) | selectivity ratio [2] | IC50 (HMEC-1) [nM] | IC50 (Plasmodium falciparum [3]; [6]) [nM] | IC50 (Plasmodium falciparum [4]; [7]) [nM] | selectivity ratio [5] | IC50 (Plasmodium falciparum [3]) | IC50 (Plasmodium falciparum [4])
N[C@H](CS(=O)(=O)Cc1ccccc1)[C@@H]1CC(Br)=NO1 | inactive |  |  |  |  |  |  | 
N[C@H](C(=O)NCc1ccccc1)[C@@H]1CC(Br)=NO1 | 0.6 s⁻¹ M⁻¹ | 41.4 | 14900 | 480 | 360 | 31 |  | 
N[C@H](C(=O)O)[C@@H]1CC(Br)=NO1 | 0.7 s⁻¹ M⁻¹ | 56.3 | 19700 | 340 | 350 | 57.9 |  | 
CCN(CC)CCCC(C)Nc1ccnc2cc(Cl)ccc12 (configuration not stated) [CHLOROQUINE] |  |  | > 40000 |  |  |  |  | 
N[C@H](CS(=O)(=O)Cc1ccccc1)[C@H]1CC(Br)=NO1 | 1.6 s⁻¹ M⁻¹ |  |  |  |  |  | Not Active | Not Active
COc1ccc(CNC(=O)[C@@H](N)[C@@H]2CC(Br)=NO2)cc1 | inactive |  |  |  |  |  |  | 
N[C@H](CSCc1ccccc1)[C@@H]1CC(Br)=NO1 | 1.6 s⁻¹ M⁻¹ |  |  |  |  |  | Not Active | Not Active
N[C@H](C(=O)OCc1ccccc1)[C@@H]1CC(Br)=NO1 | 6.6 s⁻¹ M⁻¹ | > 176 | > 65000 | 260 | 370 | > 250 |  | 
N[C@H](COCc1ccccc1)[C@@H]1CC(Br)=NO1 | 2.6 s⁻¹ M⁻¹ |  |  |  |  |  | Not Active | Not Active
N[C@H](CSCc1ccccc1)[C@H]1CC(Br)=NO1 | 0.2 s⁻¹ M⁻¹ |  |  |  |  |  | Not Active | Not Active
N[C@H](C(=O)NCc1ccc(F)cc1)[C@@H]1CC(Br)=NO1 | inactive |  |  |  |  |  |  | 
COC(=O)[C@@H](N)[C@@H]1CC(Br)=NO1 | 10.7 s⁻¹ M⁻¹ | 44 | 34800 | 880 | 790 | 39.5 |  | 
N[C@H](C(=O)NCCc1ccccc1)[C@@H]1CC(Br)=NO1 | 0.4 s⁻¹ M⁻¹ | > 357 | > 100000 | 250 | 280 | > 400 |  | 
N[C@H](C(=O)NCc1ccc([N+](=O)[O-])cc1)[C@@H]1CC(Br)=NO1 | 1.9 s⁻¹ M⁻¹ | 45.7 | 36100 | 720 | 790 | 50.1 |  | 
